Experimental data from different studies.

Cc1c(C)c2c(c(C)c1O)CCC(C)(C(=O)O)O2 (stereo not drawn) — IC50 (DPPH scavenging): 70.2 µM
COc1ccc(COC[C@@](O)(CNCc2ccc(F)cc2)[C@@H]2CC[C@@H](C)C[C@H]2OCc2ccc(OC)cc2)cc1 — inhibition (MCF7; cell growth or viability; MTT; 30 µM; 72 h): 101%
CCN(CC)c1ccc(/C=N/c2ccc(Cl)cc2)c(O)c1 — IC50 (DPPH scavenging): 30.3 µM
CC(=O)c1nn(-c2ccccc2Cl)/c(=N/N=C(\C)c2ccc(NC(=O)c3ccccc3)cc2)s1 — viability (MCF7; cell growth or viability; MTT; 0.625 µM): 6.6%
Brc1ccc(/C=N/N=C/c2ccc(Br)cc2)cc1 — IC50 (DPPH scavenging): > 3000 µM
CC(=NNC(=O)c1ccccc1)c1ccc(Nc2nnc(-c3ccc(Cl)cc3)c3ccccc23)cc1 — cell death (MCF7; cell growth or viability; MTT; 2.5 µM): 86.3%
Clc1ccc(/C=N/N=C/c2ccc(Cl)cc2Cl)c(Cl)c1 — IC50 (DPPH scavenging): > 3000 µM
CC(=NNC(=O)c1cccnc1)c1ccc(Nc2nnc(-c3ccc(Cl)cc3)c3ccccc23)cc1 — cell death (MCF7; cell growth or viability; MTT; 0.625 µM): 50.6%
CCOC(=O)c1nn(-c2cccc(Cl)c2)/c(=N/N=C(\C)c2ccc(NC(=O)c3ccc(Cl)cc3)cc2)s1 — viability (MCF7; cell growth or viability; MTT; 10 µM): 3.71%
O=C(Nc1ccc(Oc2nnc(-c3ccc(Cl)cc3)c3ccccc23)cc1)c1cccc([N+](=O)[O-])c1 — cell death (MCF7; cell growth or viability; MTT; 10 µM): 92%
O=C1O[C@H]([C@@H](O)CO)C(O)=C1O — IC50 (DPPH scavenging; absorbance; 30 min): 12.4 µM
CC(=NNC(=S)Nc1ccccc1)c1ccc(Nc2nnc(-c3ccc(Cl)cc3)c3ccccc23)cc1 — viability (MCF7; cell growth or viability; MTT; 1.25 µM; 24 h): 27.5%
Brc1cccc(/C=N/N=C/c2cccc(Br)c2)c1 — IC50 (DPPH scavenging): 2400 µM
CCOC(=O)c1nn(-c2cccc(Cl)c2)/c(=N/N=C(\C)c2ccc(NC(=O)c3ccccc3)cc2)s1 — viability (MCF7; cell growth or viability; MTT; 0.156 µM): 59.2%
Cc1cccc(/C=N/N=C/c2cccc(C)c2)c1 — IC50 (DPPH scavenging): 711 µM
O=C(Nc1ccccc1)Nc1ccc(Oc2nnc(-c3ccc(Cl)cc3)c3ccccc23)cc1 — viability (MCF7; cell growth or viability; MTT; 10 µM; 24 h): 5.36%
CCN(CC)c1ccc(/C=N/c2ccc(Br)cc2)c(O)c1 — IC50 (DPPH scavenging): 43.6 µM
Nc1ccc(/C=N/N=C/c2ccc(N)cc2)cc1 — IC50 (DPPH scavenging): > 3000 µM
